# Data taken from article PMC3947152 (European journal of nuclear medicine and molecular imaging, 2013).
# Like-named read-outs stand apart in the source and are kept apart here.
# Tests used:
# [1] = Lipophilicity: distribution coefficient between 1-octanol and PBS pH 7.4; type: physicochemical; conditions: 1-octanol/PBS
# How it was run: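 Octanol and PBS (pH 7.4) pre-equilibrated together for 24 h. Radiotracer (~11.1 kBq 18F; ~3.7 kBq 123I) added to the octanol/PBS pair, in triplicate, shaken 2 h at room temperature, then centrifuged 5 min at 2,000 rpm. Aliquots of each phase gamma counted; logD = log10(octanol counts/PBS counts).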
# human serum protein = experiment: Plasma protein binding by ultrafiltration, human; type: in vitro ADME; conditions: 37 °C, 0.5 h
# How it was run: (§1)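 Radiotracer in 10 µL (~7.4 kBq 18F; ~3.7 kBq 123I) added to 190 µL human or mouse plasma, in triplicate, gently shaken 37 °C, 0.5 h. Ultrafiltration by centrifugation 10 min at 9,000 rpm. 20 µL of pre-filtration plasma (total) and 20 µL of ultrafiltrate (unbound) gamma counted; unbound fraction taken from ultrafiltrate relative to total.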
# mouse serum protein = experiment: Plasma protein binding by ultrafiltration, mouse; type: in vitro ADME; conditions: 37 °C, 0.5 h
# How it was run: as §1
# hNET = hNET (Homo sapiens, UniProt P23975); experiment: Competitive inhibition of ^123I-MIBG binding/uptake in C6-hNET cells; type: cell-based
# hNET, sequence (P23975 whole entry): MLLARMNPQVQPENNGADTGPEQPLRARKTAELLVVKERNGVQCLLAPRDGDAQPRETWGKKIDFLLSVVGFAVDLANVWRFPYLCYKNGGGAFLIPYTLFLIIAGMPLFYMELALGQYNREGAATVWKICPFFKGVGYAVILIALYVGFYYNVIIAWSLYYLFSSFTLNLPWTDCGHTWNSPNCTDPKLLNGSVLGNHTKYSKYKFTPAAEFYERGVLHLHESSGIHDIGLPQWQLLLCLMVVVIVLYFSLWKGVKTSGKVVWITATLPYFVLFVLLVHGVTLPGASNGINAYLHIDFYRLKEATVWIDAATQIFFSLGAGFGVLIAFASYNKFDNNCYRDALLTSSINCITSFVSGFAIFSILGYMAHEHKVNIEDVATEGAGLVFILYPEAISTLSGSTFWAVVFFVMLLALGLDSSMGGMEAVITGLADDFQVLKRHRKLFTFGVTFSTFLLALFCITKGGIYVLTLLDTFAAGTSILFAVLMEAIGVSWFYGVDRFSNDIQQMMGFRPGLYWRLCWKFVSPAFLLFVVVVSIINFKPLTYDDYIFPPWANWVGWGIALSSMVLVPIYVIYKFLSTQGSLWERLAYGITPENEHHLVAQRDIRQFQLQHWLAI
# How it was run: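 C6 cells stably transduced with hNET; triplicate samples of ~0.5×10^6 cells with ~3.7 kBq 123I-MIBG and 0.005–50 nmol unlabeled benzylguanidine competitor in 0.5 mL medium, 37 °C, 2 h. Cells collected by rapid filtration on glass microfiber filters, washed 3× with ice-cold Tris-buffered saline pH 7.4, gamma counted. Cell-bound activity plotted against competitor concentration; IC50 by least-squares fit.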
# [2] = system: C6-hNET and C6-WT xenografts; experiment: Biodistribution in animals bearing dual C6-hNET and C6-WT xenografts; type: in vivo, mice; conditions: for % Injected Dose/g tissue, C6-WT: C6-WT xenograft; for % Injected Dose/g tissue, C6-hNET: C6-hNET xenograft
# C6-hNET cells = experiment: In vitro uptake in hNET-transduced and wild-type C6 cells; type: cell-based, rat; conditions: 2 h incubation at 37 °C
# How it was run: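 Both C6-hNET and wild-type C6 cells grown in DMEM HG. 1.0×10^6 cells in 1.0 mL medium, in triplicate, shaken with radiotracer (~11.1 kBq 18F-labeled or ~3.7 kBq radioiodinated) at 37 °C for 2 h. Cells filtered on glass microfiber filters, washed 3× with ice-cold TBS pH 7.4, gamma counted as % added activity per 10^6 cells. Nonspecific uptake measured with 200 µM MIBG (final). 2–5 independent experiments.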
# C6-hNET xenografts = experiment: PET imaging with ROI analysis of mice bearing C6-hNET and C6-WT xenografts; type: in vivo; conditions: for PET image-based tumor-to-intestine signal ratio: C6-hNET xenograft
# How it was run: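 Male athymic NCr-nu/nu mice (7–9 weeks) implanted subcutaneously with 5×10^6 C6-hNET cells (right shoulder) and 5×10^6 C6-WT cells (left shoulder) in medium/matrigel 1:1. Scanned at day 20 with tumors 150–350 mm³. Tail-vein injection of 3.7–11.1 MBq 18F tracer in saline. R4 microPET under 2% isoflurane, 10-min acquisitions at 1 h and 4 h p.i., 350–750 keV window. ROI maximum pixel values (%ID/mL) used; 5–7 animals per group.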
# [3] = C6-hNET cells, ^123I-MIBG as radioligand, 37 °C, 2 h
IC50 (hNET; [3]) [µM],SMILES,"% Injected Dose/g tissue, Adrenals ([2]; 4 h p.i.) [%ID/g]","% Injected Dose/g tissue, Blood ([2]; 4 h p.i.) [%ID/g]","% Injected Dose/g tissue, Bone ([2]; 4 h p.i.) [%ID/g]","% Injected Dose/g tissue, C6-WT ([2]; 4 h p.i.) [%ID/g]","% Injected Dose/g tissue, Heart ([2]; 4 h p.i.) [%ID/g]","% Injected Dose/g tissue, Intestinal contents (L) ([2]; 4 h p.i.) [%ID/g]","% Injected Dose/g tissue, Intestinal contents (S) ([2]; 4 h p.i.) [%ID/g]","% Injected Dose/g tissue, Intestinal wall (L) ([2]; 4 h p.i.) [%ID/g]","% Injected Dose/g tissue, Intestinal wall (S) ([2]; 4 h p.i.) [%ID/g]","% Injected Dose/g tissue, Kidneys ([2]; 4 h p.i.) [%ID/g]","% Injected Dose/g tissue, Liver ([2]; 4 h p.i.) [%ID/g]","% Injected Dose/g tissue, Lungs ([2]; 4 h p.i.) [%ID/g]","% Injected Dose/g tissue, Muscle ([2]; 4 h p.i.) [%ID/g]","% Injected Dose/g tissue, Pancreas ([2]; 4 h p.i.) [%ID/g]","% Injected Dose/g tissue, Salivary glands ([2]; 4 h p.i.) [%ID/g]","% Injected Dose/g tissue, Spleen ([2]; 4 h p.i.) [%ID/g]","% Injected Dose/g tissue, Stomach ([2]; 4 h p.i.) [%ID/g]",further results
–,"N=C(N)NCc1cccc(I)c1 [^123I-MIBG, meta-iodobenzylguanidine]",7.34±2.63,0.66±0.10,0.71±0.10,0.49±0.04,2.10±0.14,2.25±0.29,5.24±0.46,2.96±0.74,3.67±1.05,0.84±0.11,2.27±0.18,2.84±0.38,0.95±0.13,1.15±0.13,8.41±0.83,2.51±0.29,0.77±0.34,"logD at 2 h [1]: 0.42 ± 0.01; % unbound to human serum protein (human serum protein): 12.4±0.5 (n = 2) %; % unbound to mouse serum protein (mouse serum protein): 29.2±2.0 (n = 2) %; IC50 (hNET): 1.7 ± 0.6 µM; % Injected Dose/g tissue, C6-hNET ([2]; 4 h p.i.): 4.02±0.35 %ID/g"
9.8 ± 2.5,NC(N)=NCc1ccc(F)cc1 [PFBG],–,–,–,–,–,–,–,–,–,–,–,–,–,–,–,–,–,–
–,"N=C(N)NCc1cccc([131I])c1 [[^124I]MIBG, meta-iodobenzylguanidine]",13.9±1.7,0.76±0.15,2.56±0.27,1.27±0.10,19.6±2.5,3.62±0.89,6.92±1.79,7.88±0.74,10.3±0.6,2.09±0.10,5.42±0.44,9.50±2.26,3.21±0.28,3.48±0.31,29.1±1.8,4.43±0.35,2.85±0.54,"% Injected Dose/g tissue, Adrenals ([2]; 24 h p.i.): 7.46±1.78 %ID/g; % Injected Dose/g tissue, Blood ([2]; 24 h p.i.): 0.21±0.02 %ID/g; % Injected Dose/g tissue, Bone ([2]; 24 h p.i.): 0.45±0.09 %ID/g; % Injected Dose/g tissue, C6-WT ([2]; 24 h p.i.): 0.22±0.02 %ID/g; % Injected Dose/g tissue, C6-hNET ([2]; 24 h p.i.): 3.58±0.55 %ID/g; % Injected Dose/g tissue, Heart ([2]; 24 h p.i.): 2.93±0.17 %ID/g; % Injected Dose/g tissue, Intestinal contents (L) ([2]; 24 h p.i.): 2.00±0.06 %ID/g; % Injected Dose/g tissue, Intestinal contents (S) ([2]; 24 h p.i.): 1.76±0.40 %ID/g; % Injected Dose/g tissue, Intestinal wall (L) ([2]; 24 h p.i.): 3.18±0.45 %ID/g; % Injected Dose/g tissue, Intestinal wall (S) ([2]; 24 h p.i.): 2.66±0.18 %ID/g; % Injected Dose/g tissue, Kidneys ([2]; 24 h p.i.): 0.64±0.04 %ID/g; % Injected Dose/g tissue, Liver ([2]; 24 h p.i.): 1.00±0.05 %ID/g; % Injected Dose/g tissue, Lungs ([2]; 24 h p.i.): 1.55±0.37 %ID/g; % Injected Dose/g tissue, Muscle ([2]; 24 h p.i.): 0.69±0.07 %ID/g; % Injected Dose/g tissue, Pancreas ([2]; 24 h p.i.): 0.75±0.10 %ID/g; % Injected Dose/g tissue, Salivary glands ([2]; 24 h p.i.): 7.95±0.81 %ID/g; % Injected Dose/g tissue, Spleen ([2]; 24 h p.i.): 1.36±0.27 %ID/g; % Injected Dose/g tissue, Stomach ([2]; 24 h p.i.): 1.08±0.08 %ID/g"
7.2 ± 0.5,"N=C(N)NCc1ccc(I)cc1 [PIBG, para-iodobenzylguanidine]",–,–,–,–,–,–,–,–,–,–,–,–,–,–,–,–,–,–
–,"N=C(N)NCc1ccc([18F])cc1 [[^18F]PFBG, para-[^18F]fluorobenzylguanidine]",–,–,–,–,–,–,–,–,–,–,–,–,–,–,–,–,–,fold lower uptake in C6-hNET cells than that of ^123I/[^124I]MIBG (C6-hNET cells): 4 fold; PET image-based tumor-to-intestine signal ratio (C6-hNET xenografts; 1 h post injection): 0.4±0.1; PET image-based tumor-to-intestine signal ratio (C6-hNET xenografts; 4 h post injection): 1.5±0.3
4.86 ± 0.59,N=C(N)NCc1cccc(F)c1 [MFBG],–,–,–,–,–,–,–,–,–,–,–,–,–,–,–,–,–,–
4.9 ± 0.6,N=C(N)NCc1cccc(F)c1 [[^18F]MFBG] [meta-[^18F]fluorobenzylguanidine],–,–,–,–,–,–,–,–,–,–,–,–,–,–,–,–,–,–
–,N=C(N)NCc1cccc([18F])c1 [[^18F]MFBG] [meta-[^18F]fluorobenzylguanidine],5.56±2.34,0.25±0.05,0.89±0.16,0.57±0.08,2.21±0.66,1.26±0.23,1.36±0.11,1.72±0.52,2.16±0.26,0.99±0.29,2.05±0.30,1.30±0.20,0.62±0.09,0.78±0.06,6.09±1.02,1.50±0.19,0.46±0.12,"fold lower affinity to hNET compared to ^123I/[^124I]MIBG (hNET; from IC50 values in C6-hNET cells): 2.8 fold; fold higher accumulation in C6-hNET tumors than [^18F]PFBG (C6-hNET xenografts; 1 h p.i., in vivo): 1.6 fold; PET image-based tumor-to-intestine signal ratio (C6-hNET xenografts; 1 h post injection): 1.3±0.2; PET image-based tumor-to-intestine signal ratio (C6-hNET xenografts; 4 h post injection): 2.4±0.3; % Injected Dose/g tissue, C6-hNET ([2]; 4 h p.i.): 4.25±0.95 %ID/g; C6-hNET/tissue ratio, Blood ([2]; C6-hNET/Blood, 4 h p.i.): 17.1±4.4; C6-hNET/tissue ratio, Intestine wall (L) ([2]; C6-hNET/Intestine wall (L), 4 h p.i.): 1.8±0.7; C6-hNET/tissue ratio, Intestine wall (S) ([2]; C6-hNET/Intestine wall (S), 4 h p.i.): 1.9±0.4; C6-hNET/tissue ratio, Liver ([2]; C6-hNET/Liver, 4 h p.i.): 2.1±0.4; C6-hNET/tissue ratio, Muscle ([2]; C6-hNET/Muscle, 4 h p.i.): 6.8±0.9; C6-hNET/tissue ratio, Salivary gland ([2]; C6-hNET/Salivary gland, 4 h p.i.): 0.7±0.1"
9.8 ± 2.5,"N=C(N)NCc1ccc(F)cc1 [[^18F]PFBG, para-[^18F]fluorobenzylguanidine]",–,–,–,–,–,–,–,–,–,–,–,–,–,–,–,–,–,–

SMILES,IC50 (hNET; [3]) [µM],"% Injected Dose/g tissue, Adrenals ([2]; 4 h p.i.) [%ID/g]","% Injected Dose/g tissue, Blood ([2]; 4 h p.i.) [%ID/g]","% Injected Dose/g tissue, Bone ([2]; 4 h p.i.) [%ID/g]","% Injected Dose/g tissue, C6-WT ([2]; 4 h p.i.) [%ID/g]","% Injected Dose/g tissue, Heart ([2]; 4 h p.i.) [%ID/g]","% Injected Dose/g tissue, Intestinal contents (L) ([2]; 4 h p.i.) [%ID/g]","% Injected Dose/g tissue, Intestinal contents (S) ([2]; 4 h p.i.) [%ID/g]","% Injected Dose/g tissue, Intestinal wall (L) ([2]; 4 h p.i.) [%ID/g]","% Injected Dose/g tissue, Intestinal wall (S) ([2]; 4 h p.i.) [%ID/g]","% Injected Dose/g tissue, Kidneys ([2]; 4 h p.i.) [%ID/g]","% Injected Dose/g tissue, Liver ([2]; 4 h p.i.) [%ID/g]","% Injected Dose/g tissue, Lungs ([2]; 4 h p.i.) [%ID/g]","% Injected Dose/g tissue, Muscle ([2]; 4 h p.i.) [%ID/g]","% Injected Dose/g tissue, Pancreas ([2]; 4 h p.i.) [%ID/g]","% Injected Dose/g tissue, Salivary glands ([2]; 4 h p.i.) [%ID/g]","% Injected Dose/g tissue, Spleen ([2]; 4 h p.i.) [%ID/g]","% Injected Dose/g tissue, Stomach ([2]; 4 h p.i.) [%ID/g]",further results
"N=C(N)NCc1cccc(I)c1 [MIBG, meta-iodobenzylguanidine]",1.72 ± 0.58,–,–,–,–,–,–,–,–,–,–,–,–,–,–,–,–,–,–
